Test results as given in ChEMBL document CHEMBL1165965, “Synthesis and structure-activity relationships of 1,2,3,4-tetrahydropyrido[2,3-b]pyrazines as potent and selective inhibitors of the anaplastic lymphoma kinase” (Bioorg Med Chem, 2010).

Columns and labels:
[1] = target: T1, Serine/threonine-protein kinase LATS2 (Homo sapiens) (UniProt Q9NRM7); assay: Inhibition of LATS2 at 1 uM
T1 sequence (whole entry): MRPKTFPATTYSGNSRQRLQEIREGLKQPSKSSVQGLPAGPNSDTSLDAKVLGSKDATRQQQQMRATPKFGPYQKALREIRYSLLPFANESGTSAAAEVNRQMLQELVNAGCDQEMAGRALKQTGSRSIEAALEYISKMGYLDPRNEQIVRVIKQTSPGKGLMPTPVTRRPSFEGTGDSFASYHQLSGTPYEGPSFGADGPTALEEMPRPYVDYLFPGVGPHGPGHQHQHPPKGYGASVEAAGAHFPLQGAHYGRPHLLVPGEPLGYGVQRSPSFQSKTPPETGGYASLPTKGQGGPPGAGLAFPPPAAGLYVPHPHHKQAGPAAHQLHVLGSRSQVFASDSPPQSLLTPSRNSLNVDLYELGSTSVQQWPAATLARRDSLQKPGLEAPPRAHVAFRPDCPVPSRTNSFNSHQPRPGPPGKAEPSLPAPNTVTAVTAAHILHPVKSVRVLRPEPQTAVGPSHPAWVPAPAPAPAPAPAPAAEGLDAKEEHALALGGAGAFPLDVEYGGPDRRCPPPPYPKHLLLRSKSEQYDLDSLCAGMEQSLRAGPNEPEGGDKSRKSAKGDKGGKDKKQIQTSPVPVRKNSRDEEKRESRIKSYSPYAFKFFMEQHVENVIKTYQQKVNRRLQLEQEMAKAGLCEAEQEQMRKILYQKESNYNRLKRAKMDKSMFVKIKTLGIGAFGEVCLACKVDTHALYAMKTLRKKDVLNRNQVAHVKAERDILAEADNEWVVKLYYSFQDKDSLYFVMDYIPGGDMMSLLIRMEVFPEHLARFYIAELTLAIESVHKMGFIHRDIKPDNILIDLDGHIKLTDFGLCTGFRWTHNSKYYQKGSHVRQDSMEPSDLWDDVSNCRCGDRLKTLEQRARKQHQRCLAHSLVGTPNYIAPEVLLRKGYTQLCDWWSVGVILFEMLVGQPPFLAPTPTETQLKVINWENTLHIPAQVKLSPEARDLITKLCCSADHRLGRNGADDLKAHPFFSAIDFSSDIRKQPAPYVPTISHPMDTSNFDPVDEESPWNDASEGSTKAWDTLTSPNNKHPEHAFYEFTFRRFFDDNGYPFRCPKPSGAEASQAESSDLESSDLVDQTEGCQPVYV

[2] = target: T2, Serine/threonine-protein kinase NLK (Homo sapiens) (UniProt Q9UBE8); assay: Inhibition of NLK at 1 uM
T2 sequence (whole entry): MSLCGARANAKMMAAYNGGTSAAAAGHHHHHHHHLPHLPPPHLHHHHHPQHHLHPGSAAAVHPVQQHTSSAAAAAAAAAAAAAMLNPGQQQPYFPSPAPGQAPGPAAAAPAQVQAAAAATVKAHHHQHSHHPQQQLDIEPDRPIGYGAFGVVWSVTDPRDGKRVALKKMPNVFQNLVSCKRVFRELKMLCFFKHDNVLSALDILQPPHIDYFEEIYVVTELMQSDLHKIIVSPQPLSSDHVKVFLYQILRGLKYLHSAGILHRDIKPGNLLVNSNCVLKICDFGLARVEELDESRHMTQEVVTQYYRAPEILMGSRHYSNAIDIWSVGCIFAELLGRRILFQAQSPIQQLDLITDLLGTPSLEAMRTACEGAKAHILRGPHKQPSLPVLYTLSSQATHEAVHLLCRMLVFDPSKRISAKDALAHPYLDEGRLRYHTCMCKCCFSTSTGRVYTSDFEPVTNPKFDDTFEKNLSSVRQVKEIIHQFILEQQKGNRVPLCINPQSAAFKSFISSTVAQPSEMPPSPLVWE

[3] = target: T3, Mitogen-activated protein kinase kinase kinase 7 (Homo sapiens) (UniProt O43318); assay: Inhibition of TAK1 at 1 uM
T3 sequence (whole entry): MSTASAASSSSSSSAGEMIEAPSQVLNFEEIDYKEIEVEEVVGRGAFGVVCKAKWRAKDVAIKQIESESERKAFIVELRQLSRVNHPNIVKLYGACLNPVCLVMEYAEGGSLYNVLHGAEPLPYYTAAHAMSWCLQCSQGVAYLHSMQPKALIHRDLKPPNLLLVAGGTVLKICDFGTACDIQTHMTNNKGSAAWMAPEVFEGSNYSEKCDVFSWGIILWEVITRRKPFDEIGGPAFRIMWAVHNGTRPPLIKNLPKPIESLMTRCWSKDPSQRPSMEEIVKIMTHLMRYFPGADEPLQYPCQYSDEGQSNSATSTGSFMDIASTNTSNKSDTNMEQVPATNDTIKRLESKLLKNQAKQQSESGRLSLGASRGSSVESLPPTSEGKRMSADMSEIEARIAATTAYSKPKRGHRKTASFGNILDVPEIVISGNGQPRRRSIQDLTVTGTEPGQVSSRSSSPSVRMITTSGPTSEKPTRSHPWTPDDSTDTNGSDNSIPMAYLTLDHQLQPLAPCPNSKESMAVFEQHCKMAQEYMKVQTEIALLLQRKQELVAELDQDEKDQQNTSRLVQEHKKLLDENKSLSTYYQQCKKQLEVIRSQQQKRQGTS

[4] = target: Death-associated protein kinase 3 (Homo sapiens) (UniProt O43293); assay: Inhibition of DAPK3 at 1 uM
Procedure, shortened: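 Single-concentration screen using Ambit Bioscience KINOMEscan technology across a panel of 250–400 kinases. Per-kinase inhibition from this screen was summarized as S(90), the fraction of kinases inhibited by more than 90%.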

[5] = target: Cyclin-dependent kinase 17 (Homo sapiens) (UniProt Q00537); assay: Inhibition of PCTK2 at 1 uM
[6] = target: T4, Serine/threonine-protein kinase DCLK3 (Homo sapiens) (UniProt Q9C098); assay: Inhibition of DCAMKL3 at 1 uM
T4 sequence (whole entry): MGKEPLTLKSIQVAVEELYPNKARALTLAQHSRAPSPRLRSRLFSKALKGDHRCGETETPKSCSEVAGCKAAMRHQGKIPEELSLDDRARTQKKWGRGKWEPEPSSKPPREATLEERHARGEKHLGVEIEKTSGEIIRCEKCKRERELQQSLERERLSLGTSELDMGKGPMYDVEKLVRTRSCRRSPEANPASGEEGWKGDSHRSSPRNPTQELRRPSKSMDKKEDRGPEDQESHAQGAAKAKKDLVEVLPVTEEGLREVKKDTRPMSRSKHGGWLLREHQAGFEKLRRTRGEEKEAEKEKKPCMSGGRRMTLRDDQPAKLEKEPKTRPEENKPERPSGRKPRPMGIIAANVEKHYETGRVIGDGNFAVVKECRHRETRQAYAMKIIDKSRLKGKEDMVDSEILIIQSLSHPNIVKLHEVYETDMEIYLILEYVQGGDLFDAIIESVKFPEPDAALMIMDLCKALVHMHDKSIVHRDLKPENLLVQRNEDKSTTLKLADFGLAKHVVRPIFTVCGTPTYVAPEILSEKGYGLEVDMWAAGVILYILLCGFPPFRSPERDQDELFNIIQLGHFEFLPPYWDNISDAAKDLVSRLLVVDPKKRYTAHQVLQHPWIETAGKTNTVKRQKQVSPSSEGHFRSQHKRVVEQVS

Chain of Death-associated protein kinase 3 (Homo sapiens) (O43293 whole entry, looked up): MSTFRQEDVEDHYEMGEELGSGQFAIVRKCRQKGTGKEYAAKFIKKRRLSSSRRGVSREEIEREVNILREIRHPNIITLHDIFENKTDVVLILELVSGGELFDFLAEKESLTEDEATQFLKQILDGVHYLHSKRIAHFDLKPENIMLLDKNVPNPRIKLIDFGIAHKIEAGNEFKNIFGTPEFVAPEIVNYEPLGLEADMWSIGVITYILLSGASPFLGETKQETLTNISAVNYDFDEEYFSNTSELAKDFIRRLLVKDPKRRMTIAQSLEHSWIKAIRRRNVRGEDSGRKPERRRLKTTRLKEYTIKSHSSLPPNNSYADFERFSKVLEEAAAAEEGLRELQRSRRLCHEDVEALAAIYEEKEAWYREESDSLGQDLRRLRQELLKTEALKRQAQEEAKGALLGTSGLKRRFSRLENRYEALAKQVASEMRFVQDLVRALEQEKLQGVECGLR
Chain of Cyclin-dependent kinase 17 (Homo sapiens) (Q00537 whole entry, looked up): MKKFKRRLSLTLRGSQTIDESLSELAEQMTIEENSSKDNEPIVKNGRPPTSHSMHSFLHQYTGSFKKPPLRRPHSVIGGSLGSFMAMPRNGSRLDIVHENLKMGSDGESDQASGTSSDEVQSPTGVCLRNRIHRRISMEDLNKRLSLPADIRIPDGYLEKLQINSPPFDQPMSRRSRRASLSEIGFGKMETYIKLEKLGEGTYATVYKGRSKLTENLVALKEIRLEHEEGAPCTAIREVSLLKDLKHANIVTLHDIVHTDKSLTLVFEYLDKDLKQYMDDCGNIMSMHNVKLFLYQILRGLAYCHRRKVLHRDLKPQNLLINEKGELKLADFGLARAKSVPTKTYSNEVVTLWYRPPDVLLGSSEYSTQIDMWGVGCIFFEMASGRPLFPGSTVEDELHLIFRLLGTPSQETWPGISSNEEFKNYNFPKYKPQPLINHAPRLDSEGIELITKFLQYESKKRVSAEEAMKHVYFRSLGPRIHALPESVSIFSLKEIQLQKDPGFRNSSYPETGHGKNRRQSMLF

Row | SMILES | inhibition [1] | inhibition [2] | inhibition [3] | inhibition [4] | inhibition [5] | inhibition [6]
1 | CN1CCN(c2ccc(-c3cnc4c(c3)N(Cc3cc(F)ccc3F)CCN4)cn2)CC1 | < 50% | < 50% | < 50% | < 50% | < 50% | 89%
2 | O=C(c1ccc(-c2cnc3c(c2)N(Cc2cc(Cl)ccc2C(F)(F)F)CCN3)cc1)N1CCC(N2CCCC2)CC1 | – | < 50% | – | < 50% | – | –
3 | O=C(c1ccc(-c2cnc3c(c2)N(Cc2cc(Cl)ccc2C(F)(F)F)CCN3)cc1)N1CCCCC1 | – | < 50% | – | < 50% | – | –
4 | CN1CCN(c2ccc(-c3cnc4c(c3)N(Cc3c(F)ccc(F)c3Cl)CCN4)cn2)CC1 | < 50% | < 50% | < 50% | < 50% | < 50% | < 50%
5 | COC1CCN(C(=O)c2ccc(-c3cnc4c(c3)N(Cc3cc(Cl)ccc3C(F)(F)F)CCN4)cc2)CC1 | – | < 50% | – | < 50% | – | –
6 | O=C(O)c1ccc(-c2cnc3c(c2)N(Cc2cc(Cl)ccc2C(F)(F)F)CCN3)cc1 | – | < 50% | – | < 50% | – | –
7 | CC(=O)N1CCN(c2cc(-c3cnc4c(c3)N(Cc3cc(Cl)ccc3C(F)(F)F)CCN4)ccn2)CC1 | < 50% | < 50% | < 50% | < 50% | < 50% | 92%
8 | FC(F)(F)c1ccc(Cl)cc1CN1CCNc2ncc(-c3ccnc(N4CCNCC4)c3)cc21 | < 50% | < 50% | < 50% | < 50% | < 50% | 99%
9 | CN1CCN(c2ccc(-c3cnc4c(c3)N(Cc3cc(Cl)ccc3C(F)(F)F)CCN4)cn2)CC1 | < 50% | < 50% | < 50% | < 50% | < 50% | 75%
10 | CN1CCN(c2ccc(-c3cnc4c(c3)N(Cc3cc(Cl)ccc3Cl)CCN4)cn2)CC1 | < 50% | < 50% | < 50% | < 50% | < 50% | 84%
